Laboratory results as given in ChEMBL document CHEMBL1146097, “Catalytic site prediction and virtual screening of cytochrome P450 2D6 substrates by consideration of water and rescoring in automated docking” (J Med Chem, 2006).

Biological target: Cytochrome P450 2D6 (Homo sapiens, UniProt P10635)
Experiment: Inhibition of human CYP2D6 expressed in Escherichia coli JM109
Assay type: ADME
How it was run: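 IC50 from inhibition of CYP2D6-catalysed MAMC O-demethylation; values are means of at least three independent experiments ± standard deviation.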

Sequence of Cytochrome P450 2D6 (P10635 whole entry): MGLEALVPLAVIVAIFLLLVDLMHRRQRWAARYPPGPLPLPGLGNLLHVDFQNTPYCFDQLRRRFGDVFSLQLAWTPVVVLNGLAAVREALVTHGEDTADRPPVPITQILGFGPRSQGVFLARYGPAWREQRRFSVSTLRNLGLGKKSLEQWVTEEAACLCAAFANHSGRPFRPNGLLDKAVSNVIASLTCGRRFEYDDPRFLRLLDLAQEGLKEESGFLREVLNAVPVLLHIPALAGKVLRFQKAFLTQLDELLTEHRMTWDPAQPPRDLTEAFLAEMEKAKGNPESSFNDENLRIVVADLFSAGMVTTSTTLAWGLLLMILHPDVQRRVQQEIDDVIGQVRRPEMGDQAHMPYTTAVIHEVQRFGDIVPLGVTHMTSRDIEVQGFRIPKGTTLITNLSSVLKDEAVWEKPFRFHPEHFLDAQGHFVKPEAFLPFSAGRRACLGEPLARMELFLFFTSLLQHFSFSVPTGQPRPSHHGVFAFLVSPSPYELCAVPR

Q: Which IC50 does the source give for `CC(Cc1ccccc1)NC1CC2c3ccccc3CCc3cccc1c32` (configuration not stated) here?
A: The IC50 was 0.15 µM.

Q: With `c1ccc(CCNCCC2c3ccccc3Sc3ccccc32)cc1` as the compound, how does the IC50 read?
A: The IC50 was 0.26 µM.

Q: Which IC50 does the source give for `CC1C2C=C(C=C3c4ccccc4CCc4ccccc43)CC1CC2` (configuration not stated) here?
A: Its IC50 is 0.21 µM.

Q: How did the IC50 turn out when `Cc1ccc2c(c1)C(n1cccc1)c1cccnc1CC2` (configuration not stated) was run?
A: The IC50 was 40 µM.

Q: Which IC50 does the source give for `CCCCCCCCCCCc1cccn1C1c2ccccc2CCc2ccccc21` here?
A: The IC50 was 5.8 µM.

Q: For `C[N+]1(C)C2CCC1CC(OC1c3ccccc3C=Cc3ccccc31)C2` (configuration not stated), which IC50 is on record?
A: Its IC50 is 60 µM.

Q: `Nc1ccccc1-c1nc(N)c2ccccc2n1` was tested. Which IC50 did it give?
A: The IC50 was 169 µM.

Q: How did the IC50 turn out when `O=C1c2ccccc2C(O)C1C1c2ccccc2C=Cc2ccccc21` (configuration not stated) was run?
A: The IC50 was 60 µM.

Q: For `CN(C)CCC1(O)c2ccccc2CCc2ccc3ccccc3c21` (configuration not stated), which IC50 is on record?
A: Its IC50 is 0.06 µM.

Q: `Cn1ccnc1C(O)C=C(c1ccccc1)c1ccccc1` (configuration not stated) was tested. Which IC50 did it give?
A: Its IC50 is 15 µM.

Q: How did the IC50 turn out when `CCC(=O)O/N=C1\c2ccccc2CCc2ncccc21` was run?
A: The IC50 was greater than 400 µM.

Q: With `C(=C1c2ccccc2CCc2ccccc21)c1ccccc1` as the compound, how does the IC50 read?
A: Its IC50 is greater than 200 µM.

Q: `CCc1ccccc1C1(Br)C(=O)c2ccccc2C1=O` was tested. Which IC50 did it give?
A: Its IC50 is 83 µM.

Q: Which IC50 does the source give for `Fc1ccc(C(OCCN2CCC(CCCc3ccccc3)CC2)c2ccc(F)cc2)cc1` here?
A: Its IC50 is 1.21 µM.

Q: `Oc1ccccc1/C=N/c1ccccc1` [2-((PHENYLIMINO)METHYL)PHENOL] was tested. Which IC50 did it give?
A: The IC50 was greater than 1000 µM.

Q: With `COc1ccc2c(c1)[C@]13CCCC[C@@H]1[C@H](C2)N(C)CC3` [DEXTROMETHORPHAN] as the compound, how does the IC50 read?
A: Its IC50 is 3.4 µM.

Q: With `CCC(c1ccccc1)c1c(O)c2ccccc2oc1=O` (configuration not stated) [PHENPROCOUMON] as the compound, how does the IC50 read?
A: Its IC50 is 528 µM.
